Published values gathered from unrelated publications.
Target: Tyrosine-protein kinase ABL2 (ABL2, Homo sapiens, UniProt P42684)

CCN(CC)c1ccc(C2=NNC(=O)CC2C)cc1[N+](=O)[O-] (centres unmarked)  remaining activity (enzyme activity; inhibitor; 10 µM): 89%
COc1cc2ncnc(Nc3ccc(Oc4ccccc4)c(C)c3C)c2cc1OC  inhibition (enzyme activity; inhibitor; 1 µM): 6%
Cc1cc(NC(=O)c2cccc3cc(-c4cccc5[nH]nc(N)c45)ccc23)ccc1F  activity vs control (enzyme activity; inhibitor; 0.1 µM): 122%
CC(C)(C)c1nc2c(s1)c1nc(N)ncc1c1ccc(NS(=O)(=O)c3c(F)cccc3F)c(F)c12  remaining activity (enzyme activity; inhibitor; radiometric; 1 µM): 99%
CNC(=O)c1cc(Oc2ccc(NC(=O)Nc3ccc(Cl)c(C(F)(F)F)c3)cc2)ccn1  inhibition (enzyme activity; inhibitor; 10 µM): 48%
Cc1ccc(NC(=O)c2ccc(C)c(C(F)(F)F)c2)cc1C#Cc1nn(C2CCC(O)CC2)c2ncnc(N)c12 (centres unmarked)  remaining signal (cell-free assay; 10 µM): 0%
Cc1ccc(Nc2nccc(N(C)c3ccc4c(C)n(C)nc4c3)n2)cc1S(N)(=O)=O  inhibition (enzyme activity; inhibitor; 0.3 µM): 24%
Nc1ncnc2occ(-c3ccc(NC(=O)Nc4cc(C(F)(F)F)ccc4F)cc3)c12  remaining signal (cell-free assay; inhibitor; 20 µM): 0.65%
COCCOc1nc(-c2ccc(Cl)nc2)nc2c1CN(C(=O)c1ncn3ccccc13)CC2  remaining binding (cell-free assay; competition with immobilised ligand; 0.1 µM): 100%
COc1cc2nccc(Oc3ccc(NC(=O)c4c5n(n(-c6ccc(F)cc6)c4=O)CCCC5)cc3)c2cc1OC  inhibition (enzyme activity; inhibitor; 0.1 µM): 36%
CNc1cccc2cc(C(=O)Nc3ccc(C(=O)O)cc3)c(=O)[nH]c12  inhibition (enzyme activity; inhibitor; 10 µM): -3.6%
O=C1NC(c2ccccn2)Sc2ccccc21 (centres unmarked)  remaining binding (cell-free assay; competition with immobilised ligand; 1 µM): 85%
Clc1ccc(Nc2nnc(Cc3ccncc3)c3ccccc23)cc1  remaining signal (cell-free assay; 0.5 µM): 101%
Cn1cc(Cl)c2c(Oc3c(F)cc(Nc4cc(Cl)nc(N)n4)cc3F)ccnc21  remaining binding (cell-free assay; competition with immobilised ligand; 0.1 µM): 99%
O=C(Nc1cnn(-c2csc(C(=O)NC3COC3)c2)c1)Nc1ccccc1Cl  remaining activity (enzyme activity; inhibitor; 5 µM): 92.7%
CC(=O)N1CCC(c2ccc(C(=O)NC3=NCCN3)cc2C(F)(F)F)CC1  remaining binding (cell-free assay; competition with immobilised ligand; 1 µM): 100%
Cc1cnc(NC2CCOCC2)nc1-n1cnc(C(=O)NC(CN)c2cc(F)cc(Cl)c2)c1 (centres unmarked)  remaining activity (enzyme activity; inhibitor; radiometric; 1 µM): 87%
CN(C)c1ncnc(-c2ccc3nc(Nc4cc(CN5CCN(C(=O)CC(F)(F)F)CC5)ccn4)[nH]c3c2)c1Cl  remaining binding (cell-free assay; competition with immobilised ligand; 1 µM): 71%
Cc1ccc(C(=O)NCc2ccsc2)cc1C#Cc1cn(C(C)C)c2ncnc(N)c12  activity vs control (enzyme activity; inhibitor; 1 µM): 6%
Cc1nccc(COC(=O)N2C[C@@H]3[C@@H](CNC(=O)c4ccc5[nH]nnc5c4)[C@@H]3C2)n1  remaining binding (cell-free assay; competition with immobilised ligand; 1 µM): 90%
O=C1NC(=O)c2cc(Nc3ccc(F)cc3)c(Nc3ccc(F)cc3)cc21  remaining signal (cell-free assay; 0.5 µM): 89.6%
CN(C(=O)c1ccccc1)c1cc(N(C)c2ccc3c(c2)CCc2ccc(C(=O)NCCN4CCOCC4)cc2C3=O)ccc1F  remaining binding (cell-free assay; competition with immobilised ligand; 1 µM): 100%
C=CC(=O)Nc1cc(Nc2nccc(Nc3cc(Cl)c(F)cc3C(C)(C)O)n2)c(OC)cc1N1CC[C@@H](N(C)C)C1  inhibition (enzyme activity; inhibitor; 1 µM): 18%
